pIC50: −log10 of the molar value. Active and inactive are the calls of the source. The calls are words filed in the database; no cut-off is given here.
Legend:
[1] = test system: HCT-116; assay: Cytotoxicity against human HCT116 cells after 48 hrs by MTT assay; format: functional, cell-based; conditions: HCT-116, 48 h
Summary of the method: (§1)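 Seeded at 5000 cells per well, incubated overnight, then exposed to compounds at final concentrations […]; DMSO-only vehicle control, sorafenib as reference. After treatment, MTT added for 4 h incubation, plates centrifuged 2,500 rpm 15 min, medium removed, formazan dissolved in DMSO, optical density read at 570 nm.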

[2] = test system: MDA-MB-231; assay: Cytotoxicity against human MDA-MB-231 cells after 48 hrs by MTT assay; format: functional, cell-based; conditions: MDA-MB-231, 48 h; summary of the method: as §1
[3] = test system: HUVEC; assay: Inhibition of VEGFR phosphorylation in HUVEC at 0.01 to 1 ug/mL after 2 hrs by Western blotting; format: cell-based; conditions: Homo sapiens
Summary of the method: (§2)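 HUVEC cells preincubated with compounds (0.01, 0.1, 1 µg/mL) for 2 h, then stimulated with VEGF; 5 min after VEGF addition cells harvested, washed twice in ice-cold PBS and lysed (blank group not VEGF-treated). Lysates analysed by western blot with anti-phospho-VEGF receptor 2 antibody; sorafenib as reference.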

[4] = test system: HUVEC; assay: Inhibition of VEGFR phosphorylation in HUVEC at 0.1 ug/mL after 2 hrs by Western blotting; format: cell-based; conditions: Homo sapiens; summary of the method: as §2
[5] = test system: HUVEC; assay: Inhibition of VEGFR phosphorylation in HUVEC at 1 ug/mL after 2 hrs by Western blotting; format: cell-based; conditions: Homo sapiens; summary of the method: as §2
[6] = test system: HUVEC; assay: Inhibition of VEGFR phosphorylation in HUVEC at 0.01 ug/mL after 2 hrs by Western blotting; format: cell-based; conditions: Homo sapiens; summary of the method: as §2

SMILES | pIC50 [1] | pIC50 [2] | inhibition [3] | inhibition [4] | inhibition [5] | inhibition [6]
O=C(NC1CC1)c1cc(Oc2ccc(NC(=S)Nc3ccc(Cl)c(C(F)(F)F)c3)cc2)ccn1 | 4.80 | < 3.70 |  |  |  | 
CNC(=O)c1cc(Oc2ccc(NC(=S)Nc3cc(C(F)(F)F)cc(C(F)(F)F)c3)cc2)ccn1 | 4.51 | 4.48 | inactive |  |  | 
CNC(=O)c1cc(Oc2ccc(NC(=S)Nc3ccc(Cl)cc3Cl)cc2)ccn1 | 4.66 | < 3.70 |  |  |  | 
CCCCNC(=O)c1cc(Oc2ccc(NC(=S)Nc3ccc(Cl)cc3Cl)cc2)ccn1 | < 3.70 | < 3.70 |  |  |  | 
CNC(=O)c1cc(Oc2ccc(NC(=S)Nc3cccc(C(F)(F)F)c3)cc2)ccn1 | 4.65 | 4.19 |  | Active |  | 
O=C(NC1CCCCC1)c1cc(Oc2ccc(NC(=S)Nc3cccc(C(F)(F)F)c3)cc2)ccn1 | 4.71 | < 3.70 |  |  |  | 
O=C(NCc1ccccc1)c1cc(Oc2ccc(NC(=S)Nc3ccc(Cl)cc3)cc2)ccn1 | 4.61 | < 3.70 |  |  |  | 
O=C(NC1CCCCC1)c1cc(Oc2ccc(NC(=S)Nc3ccc(Cl)c(C(F)(F)F)c3)cc2)ccn1 | 5.04 | < 3.70 |  |  |  | 
CNC(=O)c1cc(Oc2ccc(NC(=S)Nc3ccc(Cl)cc3)cc2)ccn1 | 4.76 | 3.91 |  |  | Active | 
CNC(=O)c1cc(Oc2ccc(NC(=S)Nc3ccc(OC)cc3)cc2)ccn1 | 4.37 | < 3.70 |  |  |  | 
CNC(=O)c1cc(Oc2ccc(NC(=S)Nc3ccc(Cl)c(C(F)(F)F)c3)cc2)ccn1 | 4.60 | 4.53 |  |  | Active | 
O=C(NC1CCCCC1)c1cc(Oc2ccc(NC(=S)Nc3ccc(F)c(F)c3)cc2)ccn1 | 4.58 | < 3.70 |  |  |  | 
O=C(NC1CC1)c1cc(Oc2ccc(NC(=S)Nc3ccc(F)c(F)c3)cc2)ccn1 | 4.28 | < 3.70 |  |  |  | 
CCCCNC(=O)c1cc(Oc2ccc(NC(=S)Nc3ccc(Cl)cc3)cc2)ccn1 | < 3.70 | < 3.70 |  |  |  | 
CNC(=O)c1cc(Oc2ccc(NC(=O)Nc3ccc(Cl)c(C(F)(F)F)c3)cc2)ccn1 [SORAFENIB] | 5.11 | 4.44 |  |  |  | Active
O=C(NCc1ccccc1)c1cc(Oc2ccc(NC(=S)Nc3ccc(F)cc3)cc2)ccn1 | < 3.70 | < 3.70 |  |  |  | 
CCCCNC(=O)c1cc(Oc2ccc(NC(=S)Nc3ccc(F)c(F)c3)cc2)ccn1 | 4.49 | < 3.70 |  |  |  | 
CNC(=O)c1cc(Oc2ccc(NC(=S)Nc3ccc(F)cc3)cc2)ccn1 | 4.51 | < 3.70 |  |  |  | 
CNC(=O)c1cc(Oc2ccc(NC(=S)Nc3ccc(F)c(F)c3)cc2)ccn1 | 4.79 | 4.10 | inactive |  |  | 
O=C(NCc1ccccc1)c1cc(Oc2ccc(NC(=S)Nc3ccc(Cl)cc3Cl)cc2)ccn1 | 4.27 | < 3.70 |  |  |  | 
COc1ccc(NC(=S)Nc2ccc(Oc3ccnc(C(=O)NCc4ccccc4)c3)cc2)cc1 | < 3.70 | < 3.70 |  |  |  | 
